Five compounds from ChEMBL document CHEMBL1255546, “Discovery of potent and selective histamine H3 receptor inverse agonists based on the 3,4-dihydro-2H-pyrazino[1,2-a]indol-1-one scaffold” (Bioorg Med Chem Lett, 2010) can be followed below.

Data set [1] deals with Histamine H4 receptor (Homo sapiens) (UniProt Q9H3N8). As to the kind of experiment: Displacement of [3H]-histamine from human histamine H4 receptor. The settings on record: concentration not given here. On the set-up: concentration or dose not given beside the values. The essentials: (§1)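 Radioligand displacement assays, single determination (n = 1) each: [3H]-mepyramine at H1, [3H]-tiotidine at H2, [3H]-histamine at H4.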
Chain of Histamine H4 receptor (Homo sapiens) (Q9H3N8 whole entry): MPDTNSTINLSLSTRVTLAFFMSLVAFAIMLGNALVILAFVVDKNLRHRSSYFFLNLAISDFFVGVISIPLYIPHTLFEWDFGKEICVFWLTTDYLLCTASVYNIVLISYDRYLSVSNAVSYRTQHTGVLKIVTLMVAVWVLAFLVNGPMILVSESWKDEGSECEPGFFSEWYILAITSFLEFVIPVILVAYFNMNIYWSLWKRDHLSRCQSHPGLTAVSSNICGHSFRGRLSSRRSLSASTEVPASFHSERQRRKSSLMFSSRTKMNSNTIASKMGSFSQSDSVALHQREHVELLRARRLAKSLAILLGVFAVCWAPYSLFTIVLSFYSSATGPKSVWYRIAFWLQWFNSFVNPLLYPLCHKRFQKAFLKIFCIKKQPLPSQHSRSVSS

In data set [2] the target is Histamine H2 receptor (Homo sapiens) (UniProt P25021). As to the kind of experiment: Displacement of [3H]-tiotidine from human histamine H2 receptor. The arrangement: concentration or dose not given beside the values. As to conditions: concentration not given here. The essentials:
as §1

In data set [3] the test system is Rattus norvegicus. The data set is described as follows: Inhibition of water intake in rat dipsogenia model at 10 mg/kg, po. In kind it is functional, organism-based. On the set-up: dose 10 mg/kg.
A short description of data set [4]: Intrinsic clearance in rat liver microsomes. The class given is ADME, Microsome.
Data set [5] concerns the target T1, Histamine H3 receptor (Homo sapiens, UniProt Q9Y5N1). The data set is described as follows: Inverse agonist activity at human recombinant histamine H3 receptor assessed as effect on [35S]GTPgammaS binding. In kind it is functional.
The subject of data set [6] is Rattus norvegicus. As to the kind of experiment: Inhibition of (R)-alpha-methyl histamine-induced increased water intake in rat dipsogenia model at 10 mg/kg, po. The class given is functional.
The nature of data set [7]: Intrinsic clearance in human liver microsomes. The class given is ADME, Microsome.
Another data set addresses Cytochrome P450 2D6 (Homo sapiens, UniProt P10635). The data set is described as follows: Inhibition of CYP2D6. The class given is ADME.
Data set [8] is described as follows: Lipophilicity, log D of the compound at pH 7.4. As to conditions: buffer. The class given is physicochemical.
The next data set addresses Cytochrome P450 2C9 (Homo sapiens, UniProt P11712). As to the kind of experiment: Inhibition of CYP2C9. The class given is ADME.
In data set [9] the target is T1, Histamine H3 receptor. The data set is described as follows: Displacement of [3H]-RAMH from human histamine H3 receptor.
The test system of data set [10] is Rattus norvegicus. As to the kind of experiment: Toxicity in rat assessed as change in behavioral effect at 10 mg/kg, po measured for 1 hr. In kind it is organism-based. On the set-up: dose 10 mg/kg, route oral. The settings on record: in vivo.
Data set [11] deals with T2, Histamine H3 receptor (Rattus norvegicus, UniProt Q9QYN8). As to the kind of experiment: Inverse agonist activity at rat histamine H3 receptor. The class given is functional.
T2 sequence (Q9QYN8 whole entry): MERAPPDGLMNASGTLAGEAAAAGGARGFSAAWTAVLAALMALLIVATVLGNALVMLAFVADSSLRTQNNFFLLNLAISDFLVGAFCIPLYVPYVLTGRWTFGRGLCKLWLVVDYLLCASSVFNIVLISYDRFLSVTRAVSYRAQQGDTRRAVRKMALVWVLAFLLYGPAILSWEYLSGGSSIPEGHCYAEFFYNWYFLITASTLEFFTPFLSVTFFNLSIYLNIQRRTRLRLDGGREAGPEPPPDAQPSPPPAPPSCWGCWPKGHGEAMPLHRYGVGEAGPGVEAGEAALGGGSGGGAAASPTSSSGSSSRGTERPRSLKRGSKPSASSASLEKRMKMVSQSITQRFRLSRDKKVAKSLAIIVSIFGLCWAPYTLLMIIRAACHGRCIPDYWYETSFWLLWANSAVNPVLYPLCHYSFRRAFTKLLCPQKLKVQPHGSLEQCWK
For data set [12], the target named is T2, Histamine H3 receptor. As to the kind of experiment: Binding affinity to rat histamine H3 receptor.
In the next data set the target is Cytochrome P450 3A4 (Homo sapiens, UniProt P08684). As to the kind of experiment: Inhibition of CYP3A4. In kind it is ADME.
Chain of Cytochrome P450 3A4 (P08684 whole entry): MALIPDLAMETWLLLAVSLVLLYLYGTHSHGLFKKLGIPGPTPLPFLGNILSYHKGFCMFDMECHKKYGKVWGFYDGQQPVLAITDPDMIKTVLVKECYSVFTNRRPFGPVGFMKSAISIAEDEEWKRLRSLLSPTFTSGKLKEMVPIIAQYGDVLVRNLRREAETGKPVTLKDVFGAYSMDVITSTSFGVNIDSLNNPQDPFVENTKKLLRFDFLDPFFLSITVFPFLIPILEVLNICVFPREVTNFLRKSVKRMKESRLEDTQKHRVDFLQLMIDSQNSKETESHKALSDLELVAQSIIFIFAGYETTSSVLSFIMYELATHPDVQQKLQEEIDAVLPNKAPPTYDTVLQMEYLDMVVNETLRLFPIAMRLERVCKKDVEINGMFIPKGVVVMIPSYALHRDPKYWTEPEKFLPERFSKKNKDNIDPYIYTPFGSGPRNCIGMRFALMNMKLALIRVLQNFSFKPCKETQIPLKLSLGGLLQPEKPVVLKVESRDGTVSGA
The nature of data set [13]: Aqueous solubility of the compound in 0.05 M phosphate buffer at pH 6.5. In kind it is physicochemical.
Data set [14] addresses Histamine H1 receptor (Homo sapiens) (UniProt P35367). The data set is described as follows: Displacement of [3H]-mepyramine from human histamine H1 receptor. As to conditions: concentration not given here. The arrangement: concentration or dose not given beside the values. An outline of the steps:
as §1

In data set [15] the target is T1, Histamine H3 receptor. As to conditions: 3 uM.

Values after ≈ are worked out from the molar mass of the structure shown. Active and inactive are the calls of the source. No cut-off for these calls is given here.

T1 sequence (Q9Y5N1 whole entry): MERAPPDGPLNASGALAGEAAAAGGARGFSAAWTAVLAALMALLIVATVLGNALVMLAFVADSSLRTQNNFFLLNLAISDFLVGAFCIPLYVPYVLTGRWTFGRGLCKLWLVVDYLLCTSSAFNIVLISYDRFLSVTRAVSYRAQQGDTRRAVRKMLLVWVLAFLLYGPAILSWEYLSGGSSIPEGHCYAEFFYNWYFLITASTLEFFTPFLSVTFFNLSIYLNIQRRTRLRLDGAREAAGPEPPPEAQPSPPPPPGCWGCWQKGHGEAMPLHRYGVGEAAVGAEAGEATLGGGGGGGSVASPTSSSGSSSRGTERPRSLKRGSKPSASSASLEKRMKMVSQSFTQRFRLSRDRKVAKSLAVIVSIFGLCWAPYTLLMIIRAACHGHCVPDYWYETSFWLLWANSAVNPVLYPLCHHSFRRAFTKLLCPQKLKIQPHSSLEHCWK
Chain of Cytochrome P450 2D6 (P10635 whole entry): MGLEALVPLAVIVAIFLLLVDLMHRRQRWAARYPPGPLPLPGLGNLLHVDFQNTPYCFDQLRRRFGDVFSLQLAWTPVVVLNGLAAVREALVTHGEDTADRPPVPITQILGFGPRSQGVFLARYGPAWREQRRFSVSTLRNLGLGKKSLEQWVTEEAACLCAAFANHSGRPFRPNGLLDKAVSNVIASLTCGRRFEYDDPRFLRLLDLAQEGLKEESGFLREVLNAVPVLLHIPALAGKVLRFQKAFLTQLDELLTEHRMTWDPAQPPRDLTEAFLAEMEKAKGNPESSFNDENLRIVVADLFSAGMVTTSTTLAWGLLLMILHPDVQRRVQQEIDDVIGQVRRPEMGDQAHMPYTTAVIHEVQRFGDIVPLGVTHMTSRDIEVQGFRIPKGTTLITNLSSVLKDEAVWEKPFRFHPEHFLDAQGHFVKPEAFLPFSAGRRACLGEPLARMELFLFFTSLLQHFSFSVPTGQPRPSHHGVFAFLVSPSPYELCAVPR
Chain of Histamine H2 receptor (Homo sapiens) (P25021 whole entry): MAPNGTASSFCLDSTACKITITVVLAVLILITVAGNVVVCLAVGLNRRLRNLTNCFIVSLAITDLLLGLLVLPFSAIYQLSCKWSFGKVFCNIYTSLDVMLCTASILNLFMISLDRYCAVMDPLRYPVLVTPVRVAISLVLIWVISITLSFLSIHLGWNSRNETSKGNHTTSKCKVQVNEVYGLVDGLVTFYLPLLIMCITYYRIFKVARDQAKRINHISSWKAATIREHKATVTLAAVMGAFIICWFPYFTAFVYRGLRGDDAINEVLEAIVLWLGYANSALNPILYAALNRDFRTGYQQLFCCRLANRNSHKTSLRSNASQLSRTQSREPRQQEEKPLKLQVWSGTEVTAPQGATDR
Chain of Cytochrome P450 2C9 (P11712 whole entry): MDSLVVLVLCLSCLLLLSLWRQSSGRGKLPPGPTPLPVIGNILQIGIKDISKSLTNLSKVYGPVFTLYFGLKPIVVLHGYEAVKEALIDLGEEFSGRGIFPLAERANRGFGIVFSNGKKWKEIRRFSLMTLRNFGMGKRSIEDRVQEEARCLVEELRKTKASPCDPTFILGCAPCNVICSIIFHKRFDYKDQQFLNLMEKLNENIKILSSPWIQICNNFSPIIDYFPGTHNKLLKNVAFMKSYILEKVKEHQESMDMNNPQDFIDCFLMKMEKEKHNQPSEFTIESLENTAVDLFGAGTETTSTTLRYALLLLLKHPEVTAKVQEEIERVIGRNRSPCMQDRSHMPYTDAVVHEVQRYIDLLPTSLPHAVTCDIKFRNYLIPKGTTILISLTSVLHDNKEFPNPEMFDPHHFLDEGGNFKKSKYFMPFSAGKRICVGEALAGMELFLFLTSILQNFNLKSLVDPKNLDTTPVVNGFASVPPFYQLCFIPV
Chain of Histamine H1 receptor (Homo sapiens) (P35367 whole entry): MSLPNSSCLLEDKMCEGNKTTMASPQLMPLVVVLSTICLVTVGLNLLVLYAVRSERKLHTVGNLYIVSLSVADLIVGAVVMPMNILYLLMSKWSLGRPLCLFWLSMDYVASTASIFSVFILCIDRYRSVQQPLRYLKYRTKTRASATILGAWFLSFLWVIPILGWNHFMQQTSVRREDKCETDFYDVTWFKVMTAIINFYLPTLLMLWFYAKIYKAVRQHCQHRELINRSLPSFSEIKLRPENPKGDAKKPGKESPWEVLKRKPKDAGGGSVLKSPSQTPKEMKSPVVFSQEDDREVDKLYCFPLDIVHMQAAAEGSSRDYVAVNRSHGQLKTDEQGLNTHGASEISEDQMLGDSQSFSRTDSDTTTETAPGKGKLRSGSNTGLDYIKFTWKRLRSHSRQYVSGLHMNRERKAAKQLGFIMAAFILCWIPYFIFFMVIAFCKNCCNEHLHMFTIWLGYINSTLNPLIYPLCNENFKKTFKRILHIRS

As to `CC(C)N1CCC(Oc2ccc3c(c2)cc2n3C[C@@H](C)N(CC3CC3)C2=O)CC1`, the results for the inhibition in data set [1], in [2] and in data set [14] were 12%, 8% and 3%, respectively. In addition, the inhibition entry in the data set with Rattus norvegicus [3] was “inactive”. The microsomal CLint was found to be 10 µL/min/mg in data set [4] and 6 µL/min/mg in data set [7]. Moreover, the EC50 at Histamine H3 receptor [5] and on Histamine H3 receptor [11] was 18 nM throughout. The same compound had an inhibition in vivo at 10 mg/kg in the data set on Rattus norvegicus [6] of 64%. In addition, the IC50 at Cytochrome P450 2D6, against Cytochrome P450 2C9 and against Cytochrome P450 3A4 was more than 50000 nM each time. Also, in data set [8], the logD was determined as 1.4. Besides, the Ki on Histamine H3 receptor [9] was 5 nM; at Histamine H3 receptor [12], 12 nM. The Activity result in the data set on Rattus norvegicus [10] is “Non-toxic”. This compound also showed a solubility in data set [13] of more than 441 µg/mL.

`CC(C)N1CCC(Oc2ccc3c(c2)cc2n3CCN(CCO)C2=O)CC1`: the inhibition in [1] was -5%; in [2], 14%; in [14], -1%. Moreover, the values for the microsomal CLint in [4] and in [7] were 11 µL/min/mg and 9 µL/min/mg, respectively. At Histamine H3 receptor [5], the EC50 was 56 nM. Moreover, the IC50 against Cytochrome P450 2D6 was 900 nM; against Cytochrome P450 2C9 it was more than 50000 nM; at Cytochrome P450 3A4, more than 50000 nM. In data set [8], this compound yielded a logD of -0.25. Also, affinity at Histamine H3 receptor [9] was put at a Ki of 46 nM. Further, the solubility in data set [13] is more than 406 µg/mL.

For `CC(C)N1CCC(Oc2cc3cc4n(c3cc2Br)[C@@H](C)CN(CC2CC2)C4=O)CC1`, the inhibition in data set [1] is 1%; in [2], -3%; in data set [14] it was 10%. Moreover, the microsomal CLint in [4] amounted to 20 µL/min/mg; in [7], 7 µL/min/mg. The EC50 at Histamine H3 receptor [5] is 2 nM. Besides, the IC50 against Cytochrome P450 2D6, at Cytochrome P450 2C9 and against Cytochrome P450 3A4 was more than 50000 nM in each case. The same compound showed a logD in data set [8] of 2.32. At Histamine H3 receptor [9], this compound yielded a Ki of 2 nM. The compound further displayed a solubility in data set [13] of 506 µg/mL (≈ 1070 µM).

With `CC(C)N1CCC(Oc2ccc3c(c2)cc2n3CCN(Cc3ccc(F)cc3)C2=O)CC1`, the inhibition is 1% in [1], -3% in data set [2] and 17% in [14]. Also, the microsomal CLint in data set [4] is 17 µL/min/mg; in data set [7], 5 µL/min/mg. Also, the EC50 at Histamine H3 receptor [5] is 14 nM. Besides, the IC50 on Cytochrome P450 2D6 was 35000 nM; on Cytochrome P450 2C9 it was more than 50000 nM; against Cytochrome P450 3A4, more than 50000 nM. Also, the logD in data set [8] worked out at 2.06. Besides, on Histamine H3 receptor [9], the affinity corresponds to a Ki of 7 nM. The solubility in [13] came out at 382 µg/mL (≈ 877 µM).

Compound `CC(C)N1CCC(Oc2ccc3[nH]c4c(c3c2)CCNC4=O)CC1` registered a Ki on Histamine H3 receptor [9] of more than 3000 nM. Moreover, the inhibition on Histamine H3 receptor [15] came out at 35%.
